# Most compounds without a hit are left out; they make up all but 1.8% or so of the library.
# CHRM5 PAM: potentiates acetylcholine response at human M5 receptor | activation, % at 3 µM | CHO-K1 hM5, Fluo-8 calcium, ACh EC20 PAM; 0% = ACh EC20, 100% = ACh EC100 | P08912 | 360,000 tested, 0.3% active;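 active means activation above the run cutoff, the mean activation of all test compounds plus 3 SD, cut at about 18% in these data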
# Target sequence (P08912 whole entry, looked up): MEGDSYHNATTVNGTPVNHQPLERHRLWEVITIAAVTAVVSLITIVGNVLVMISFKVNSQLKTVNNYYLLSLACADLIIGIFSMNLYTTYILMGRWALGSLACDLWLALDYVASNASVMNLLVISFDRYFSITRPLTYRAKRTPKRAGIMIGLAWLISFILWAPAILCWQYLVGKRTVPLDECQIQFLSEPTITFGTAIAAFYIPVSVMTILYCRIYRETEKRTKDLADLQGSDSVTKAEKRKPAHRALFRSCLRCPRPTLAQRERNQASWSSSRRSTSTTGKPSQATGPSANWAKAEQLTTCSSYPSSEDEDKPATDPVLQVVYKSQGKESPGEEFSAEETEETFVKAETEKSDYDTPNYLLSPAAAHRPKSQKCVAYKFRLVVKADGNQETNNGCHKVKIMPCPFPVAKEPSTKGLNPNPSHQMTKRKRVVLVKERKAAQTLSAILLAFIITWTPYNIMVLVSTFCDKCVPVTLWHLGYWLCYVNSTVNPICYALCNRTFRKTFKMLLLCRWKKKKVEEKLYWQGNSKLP
#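 system = human M5 receptor in CHO-K1 cells | reagent = EC20 acetylcholine as agonist stimulus | compound dosing = single-point, 3 µM nominal | incubation = Fluo-8 loading 80 min at 37 °C plus 30 min room temperature | detection = Fluo-8 calcium dye fluorescence, kinetic read | benchmarks = low control EC20 acetylcholine (0%), high control EC100 acetylcholine (100%)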
# CHRM4 antagonist: blocks acetylcholine activation of human M4 receptor. P08173. CHO-hM4 cells, ACh EC80, Fluo-8 calcium fluorescence. inhibition, % at 3 µM. 360,000 tested, 0.73% active. AID 624125;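 active means inhibition above its plate's cutoff, the mean inhibition of sample wells plus 3 SD, cut at about 27% in these data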;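 further: 0% = acetylcholine EC80 with DMSO and 100% = DMSO without agonist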
# CHRM4 agonist: agonists of human muscarinic M4 receptor (CHRM4); AID 624127; 360,000 tested, 0.14% active; CHO-K1 hM4/Gqi5, Fluo-8 calcium fluorescence; vehicle 0%, full acetylcholine response 100%; activation, % at 3 µM;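 active means activation above the run mean over all test wells plus 3 SD, cut at about 32% in these data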;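 further: peak over basal fluorescence ratio per well then scaled between controls; 0% = DMSO wells and 100% = acetylcholine at EC100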
# CHRM5 antagonist: CHRM5 antagonism in calcium assay; P08912; CHO-hM5 cells, Fluo-8 calcium fluorescence, ACh EC80; inhibition, % at 3 µM; 360,000 tested, 0.59% active;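 active means inhibition above a per-plate cutoff, the mean of that plate's test compounds plus 3 SD, cut at about 27% in these data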;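 further: 0% = acetylcholine EC80 with DMSO and 100% = DMSO without agonist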
# CHRM5 agonist: agonists of human muscarinic M5 receptor (CHRM5). CHO-K1 hM5 cells, Fluo-8 calcium fluorescence; 0% DMSO wells, 100% maximal acetylcholine response. activation, % at 3 µM. 360,000 tested, 0.19% active. AID 624037;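 active means activation above the run's mean over test compounds plus 3 SD, cut at about 23% in these data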;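 further: signal is peak over basal fluorescence ratio across the kinetic read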
# M4 PAM: positive allosteric modulators of human muscarinic M4 receptor | CHO-K1 hM4/Gqi5, Fluo-8 calcium fluorescence, ACh EC20; 0% = ACh EC20, 100% = maximal ACh | activation, % at 3 µM | 360,000 tested, 0.4% active | AID 624126;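 active means activation above its plate's cutoff, the mean activation of sample wells plus 3 SD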
# The depositor's hits bear a star.
SMILES,CHRM5 PAM,CHRM4 antagonist,CHRM4 agonist,CHRM5 antagonist,CHRM5 agonist,M4 PAM
Cc1ccc(NC(=O)C(C)OC(=O)Cc2c[nH]c3ccccc23)cc1 (stereo not drawn),17,-12,2,-10,-5,24*
CC(=O)OC[C@@H]1CN(Cc2ccccc2)C[C@H](n2cnc3c(NCC(C)C)ncnc32)O1,-3,3,3,5,3,-1
C=CCSc1nnc(NC(=O)CN2C(=O)NC3(CCCC3)C2=O)s1,1,-17,0,8,-6,18*
O=C(NC1CC2CCCC(C1)N2C(=O)NCc1ccccc1)C1CC1 (stereo not drawn),3,32*,0,-1,-5,-9
COc1ccc(CC(N)c2csc(Nc3ccc(S(C)(=O)=O)cc3)n2)cc1 (stereo not drawn),-1,8,1,-3,1,-5
Cc1cc(C(C)(C)C)cc(C)c1C[n+]1ccc2ccccc2c1,-5,29*,0,12,-8,-13
CCN1CCN(c2ccc(NC(=O)c3ccc(OC)c(S(=O)(=O)N4CCCC4)c3)cc2)CC1,-19,13,0,22,-10,-1
CC(C)CNC(=O)NC(=O)COc1ncnc2sccc12,-4,12,1,6,2,28*
CCOC(=O)Nc1ccc2c(c1)N(C(=O)C(C)N1CCCC1)c1ccccc1CC2 (stereo not drawn),-24,60*,1,24,-7,-16
O=C(CC1C(=O)NCCN1Cc1cccc(F)c1)NCCCN1CCCC1=O (stereo not drawn),13,-3,1,-17,-1,4
COC(=O)c1ccc(Oc2ccc3nnc(C)n3n2)cc1,5,7,0,-1,3,12
CSC1=N/C(=C\c2ccccc2Cl)C(=O)N1N(C)C,-11,8,9,11,4,-20
CCNc1sc(C(=O)c2cccs2)c(N)c1-c1nc2ccccc2s1,-2,38*,3,21,2,2
CCCCc1nnc(NC(=O)c2ccc(OCc3c(C)noc3C)cc2)s1,3,-13,1,6,3,14
CN(C)S(=O)(=O)c1cc(NC(=O)COC(=O)CC2Sc3ccccc3NC2=O)ccc1Cl (stereo not drawn),-20,4,21,2,1,-6
Cc1cc(NC(=O)COC(=O)c2cccc(S(=O)(=O)N(C)C3CCCCC3)c2)no1,-5,30*,3,4,-4,9
CC(=O)Nc1nc(-c2cccc3ccccc23)cs1,15,-10,-1,-17,-5,-6
O=Cc1c(Nc2cccc(C(F)(F)F)c2)nc2ccccn2c1=O,-7,-19,1,17,-2,16*
Cc1ccc(CN2CCNC(=O)C2CC(=O)N(C)C(C2CC2)C2CC2)o1 (stereo not drawn),1,-6,1,-1,-2,11
CCCOc1nnnn1-c1ccccc1,6,-4,0,0,-1,19*
CCNC(=O)CC1C(=O)N(CC)C(=S)N1NC(=O)c1ccccc1 (stereo not drawn),28*,21,5,29*,1,17*
COc1ccc(S(=O)(=O)CCc2nnc(NC(=O)c3cccs3)s2)cc1,0,13,1,0,0,3
O=C(OCc1nc(-c2ccccc2Cl)no1)c1ccco1,-3,-3,0,8,3,7
CNC(C)C(=O)NC(C(=O)NC(C)C(=O)Nc1cccc2ccccc12)C(C)C (stereo not drawn),-4,-15,0,-4,0,18*
O=C1NC2(CCCCCC2)C(=O)N1Cc1c(F)cccc1Cl,-3,31*,2,7,-5,-14
SMILES,CHRM5 PAM,CHRM4 antagonist,CHRM4 agonist,CHRM5 antagonist,CHRM5 agonist,M4 PAM
CCN(CC)CCNC(=O)C1c2ccccc2Oc2ccccc21,-18,37*,1,59*,-8,-18
COc1cccc(CN(C)C(=O)c2ccc(OCC(=O)Nc3cccc(C(F)(F)F)c3)c(OC)c2)c1,-29,19,21,29*,4,-12
CCN(Cc1ccccc1)C(=O)c1ccc(C(=O)N(CC)Cc2ccccc2)cc1,-9,9,5,28*,-3,-6
COc1ccc(CN2CCCC(C(=O)c3ccc(SC)cc3)C2)cc1Cn1cccn1 (stereo not drawn),-26,37*,5,18,-20,-51
COc1cccc(NC(=O)CN2C(=O)C(c3ccc(C)cc3)=NC23CCCCCC3)c1,-6,5,-1,7,0,0
CN1CCN(c2ccc(CNS(=O)(=O)c3ccc(F)cc3Cl)cc2)CC1,4,5,2,1,-6,20*
CC(=O)NC(c1ccc(F)c(F)c1)c1nc(-c2cnc3ccccc3c2)cs1 (stereo not drawn),0,-10,5,6,-1,0
CC(C)(c1ccc(O)c([N+](=O)[O-])c1)c1ccc(O)c([N+](=O)[O-])c1,-15,-15,2,11,-4,8
CC(=O)c1ccc(NC(=O)Nc2cccc(Cl)c2)cc1,-21,12,15,28*,8,-8
C=CCn1c(SCc2ccc(C(=O)Nc3nccs3)cc2)nnc1-c1ccc(C)c(Cl)c1,-16,20,9,27*,1,-16
CSc1ccc2c(c1)C(N1CCN(C)CC1)Cc1ccccc1S2 (stereo not drawn),-18,55*,25,70*,4,-18
C=CCNC(=O)c1oc2ccc(S(=O)(=O)N3CCC4(CC3)OCCO4)cc2c1C,-1,-3,3,-12,1,4
COc1ccc(NC(=O)C2CCCC2)cc1S(=O)(=O)N1CCOCC1,7,-3,2,5,7,8
Cc1ccc(CS(=O)(=O)CCC(=O)NCCC(C)C)cc1,3,-4,1,4,-4,34*
C=CCNC(=S)N/N=C/c1ccc(C)cc1C,21*,-11,-1,-15,1,6
Cc1cccc2sc(N(CCCN(C)C)C(=O)c3nc4ccccc4s3)nc12,-4,-8,2,-8,-2,0
Cc1[nH]nc(-c2ccc(OCc3cnn(-c4ccccc4)c3)cc2O)c1Oc1ccccc1F,-1,-1,2,-6,2,24*
COc1ccc(/C=C/C(=O)OCC(=O)Nc2cc(C(N)=O)cc(C(N)=O)c2)cc1,18*,0,0,-13,0,5
Cc1ccc(-c2nc3sc(C(N)=O)c(N)c3c3c2CCCC3)cc1,-12,99*,-2,10,0,-18
OC(CC#CCN1CCCC1)(c1ccccc1)c1ccccc1,-33,88*,0,58*,-20,-60

# Screening data deposited in PubChem by The Scripps Research Institute Molecular Screening Center.
